In ChEMBL document CHEMBL1135477, “Antifungal agents. 10. New derivatives of 1-[(aryl)[4-aryl-1H-pyrrol-3-yl]methyl]-1H-imidazole, synthesis, anti-candida activity, and quantitative structure-analysis relationship studies” (J Med Chem, 2002):
In brackets after ≈: the same amount, converted by molar mass.

How the values were obtained:
Format in all cases: functional
Candida albicans [1] = experiment: In vitro antifungal activity against 40 strains of Candida albicans at pH 5.8
Summary of the method: (§1)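 Broth serial-dilution MIC against 40 clinical C. albicans isolates from hospitalized patients, grown in Sabouraud broth at pH 7.2 or 5.8. Cells were pre-grown 18 h at 37 °C, inoculated at 10³/mL, and read at 24 h, 37 °C. Doubling dilutions ran 0.25–256 μg/mL from a DMSO/water solution. MIC was the lowest concentration with no visible growth against a DMSO/water blank.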

[2] = molecular target: Lanosterol 14-alpha demethylase (Candida albicans (strain SC5314 / ATCC MYA-2876) (Yeast), UniProt P10613); experiment: Anticandida activity- (MIC90 compound) / (MIC90 bifonazole)
Lanosterol 14-alpha demethylase, sequence (P10613 whole entry): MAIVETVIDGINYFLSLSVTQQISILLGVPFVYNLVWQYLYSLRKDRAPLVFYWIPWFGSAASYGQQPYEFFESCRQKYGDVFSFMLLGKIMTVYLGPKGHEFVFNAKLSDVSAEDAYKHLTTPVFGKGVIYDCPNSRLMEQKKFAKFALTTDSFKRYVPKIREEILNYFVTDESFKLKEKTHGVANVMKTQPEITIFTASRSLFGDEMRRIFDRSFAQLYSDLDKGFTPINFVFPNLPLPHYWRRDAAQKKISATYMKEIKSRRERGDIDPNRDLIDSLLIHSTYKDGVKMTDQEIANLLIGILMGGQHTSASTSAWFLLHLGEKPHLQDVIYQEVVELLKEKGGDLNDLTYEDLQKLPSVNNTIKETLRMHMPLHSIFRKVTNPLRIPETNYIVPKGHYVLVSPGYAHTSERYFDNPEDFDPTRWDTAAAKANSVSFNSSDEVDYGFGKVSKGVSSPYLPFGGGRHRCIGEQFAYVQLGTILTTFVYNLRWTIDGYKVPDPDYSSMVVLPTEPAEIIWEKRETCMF

Candida [3] = experiment: Tested In vitro for antifungal activity against Candida species. at pH 7.2
Summary of the method: (§2)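 Liquid serial-dilution MIC against 3 freshly isolated clinical Candida strains (two C. glabrata, one C. krusei) in Sabouraud broth at pH 7.2 or 5.8. Inoculum was 10³/mL after 18 h pre-culture at 37 °C, read at 24 h, 37 °C. Range was 0.25–256 μg/mL. Endpoint was no visible growth versus a DMSO/water blank.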

Candida albicans [4] = experiment: In vitro antifungal activity against 40 strains of Candida albicans at pH 5.8; (percent of resistant species at 256 ug/mL)
Summary of the method: (§3)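 Broth serial-dilution test in Sabouraud broth at pH 7.2 or 5.8, against 40 fresh clinical C. albicans isolates from hospitalized patients. Inocula were 10³/mL, pre-grown 18 h at 37 °C in Sabouraud dextrose broth. Compound from a DMSO/water stock was twofold-diluted over 0.25–256 µg/mL. Visible growth was read at 24 h, 37 °C.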

Candida [5] = experiment: Tested in vitro for antifungal activity against Candida species. at pH 5.8; summary of the method: as §2
Candida [6] = experiment: Tested In vitro for antifungal activity against Candida species. at pH 7.2; (percent of resistant species at 256 ug/mL)
Summary of the method: (§4)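 Broth serial-dilution test in Sabouraud broth at pH 7.2 or 5.8, against 3 fresh clinical non-albicans isolates (two C. glabrata, one C. krusei). Inocula were 10³/mL, pre-grown 18 h at 37 °C. Compound was twofold-diluted over 0.25–256 µg/mL and read at 24 h, 37 °C for visible growth.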

Candida [7] = experiment: Tested in vitro for antifungal activity against Candida species. at pH 5.8; range is from 1 to 64; summary of the method: as §2
Candida albicans [8] = experiment: In vitro antifungal activity against 40 strains of Candida albicans at pH 7.2; (percent of resistant species at 256 ug/mL); summary of the method: as §3
Candida albicans [9] = experiment: In vitro antifungal activity against 40 strains of Candida albicans at pH 7.2; summary of the method: as §1
Candida albicans [10] = experiment: In vitro antifungal activity against 40 strains of Candida albicans at pH 5.8; value ranges from 0.5 to 4); summary of the method: as §1
Candida [11] = experiment: Tested in vitro for antifungal activity against Candida species. at pH 5.8 (percent of resistant species at 256 ug/mL); summary of the method: as §4
Candida [12] = experiment: Tested In vitro for antifungal activity against Candida species. at pH 7.2; (range is from 4 to 16); summary of the method: as §2
Candida albicans [13] = experiment: In vitro antifungal activity against 40 strains of Candida albicans at pH 7.2; minimum inhibitory concentration (range is from 1 to 32); summary of the method: as §1
Candida albicans [14] = experiment: In vitro antifungal activity against 40 strains of Candida albicans at pH 5.8; value ranges from 128 to >256; summary of the method: as §1
Candida [15] = experiment: Tested in vitro for antifungal activity against Candida species. at pH 5.8; (percent of resistant species at 256 ug/mL); summary of the method: as §4
Candida albicans [16] = experiment: In vitro antifungal activity against 40 strains of Candida albicans at pH 7.2; minimum inhibitory concentration; value ranges from 128 to >256; summary of the method: as §1
Candida [17] = experiment: Tested in vitro for antifungal activity against Candida species. at pH 7.2; (percent of resistant species at 256 ug/mL); summary of the method: as §4
Candida [18] = experiment: Tested in vitro for antifungal activity against Candida species. at pH 7.2
Summary of the method: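 Fresh clinical isolates (two C. glabrata, one C. krusei) were pre-grown 18 h at 37 °C in Sabouraud dextrose broth. Broth double-dilution was run in Sabouraud broth at pH 5.8 or 7.2 over 0.25–256 µg/mL from a DMSO/water stock, with 10³/mL inoculum.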

Candida albicans [19] = experiment: In vitro antifungal activity against Candida albicans (40 strains) at pH 7.2; (percent of resistant species at 256 ug/mL); summary of the method: as §3
Candida albicans [20] = experiment: In vitro antifungal activity against 40 strains of Candida albicans at pH 7.2; value ranges from 128 to >256; summary of the method: as §1
Candida [21] = experiment: Tested In vitro for antifungal activity against Candida species. at pH 7.2 (percent of resistant species at 256 ug/mL); summary of the method: as §4
Candida albicans [22] = experiment: In vitro antifungal activity against 40 strains of Candida albicans at pH 5.8 (percent of resistant species at 256 ug/mL); summary of the method: as §3
Candida albicans [23] = experiment: In vitro antifungal activity against 40 strains of Candida albicans at pH 5.8; value ranges from 256 to >256; summary of the method: as §1
Candida albicans [24] = experiment: Compound was tested for its anti-candida activity, expressed as ratio of minimum inhibitory concentration
Candida albicans [25] = experiment: IIn vitro antifungal activity against 40 strains of Candida albicans at pH 7.2; minimum inhibitory concentration (range is from 2 to 64); summary of the method: as §1
Candida [26] = experiment: Tested In vitro for antifungal activity against Candida species. at pH 7.2; (range is from 1 to 32); summary of the method: as §2
Candida [27] = experiment: Tested in vitro for antifungal activity against Candida species. at pH 5.8 (range is from 8 to 256); summary of the method: as §2
Candida albicans [28] = experiment: TIn vitro antifungal activity against 40 strains of Candida albicans at pH 5.8; (range is from 4 to 64); summary of the method: as §1
Candida albicans [29] = experiment: In vitro antifungal activity against 40 strains of Candida albicans at pH 5.8; (range is from 0.25 to 64); summary of the method: as §1
Candida [30] = experiment: Tested in vitro for antifungal activity against Candida species. at pH 5.8 (range is from 4 to 16); summary of the method: as §2
Candida [31] = experiment: Tested In vitro for antifungal activity against Candida species. at pH 7.2; (range is from 2 to 32); summary of the method: as §2
Candida [32] = experiment: Tested in vitro for antifungal activity against Candida species. at pH 5.8 (value ranges from 16 to 128); summary of the method: as §2
Candida albicans [33] = experiment: IIn vitro antifungal activity against 40 strains of Candida albicans at pH 7.2; minimum inhibitory concentration (range is from 2 to 128); summary of the method: as §1
Candida albicans [34] = experiment: In vitro antifungal activity against 40 strains of Candida albicans at pH 5.8; (range is from 4 to 64); summary of the method: as §1
Candida [35] = experiment: Tested in vitro for antifungal activity at pH 7.2 (percent of resistant species at 256 ug/mL)
Summary of the method: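 Sabouraud broth serial-dilution test (0.25–256 µg/mL, 10³/mL inocula, 24 h at 37 °C), run at the stated pH on clinical isolates: 40 C. albicans and 3 Candida spp. (two C. glabrata, one C. krusei).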

Candida [36] = experiment: Tested In vitro for antifungal activity against Candida species. at pH 7.2; (range is from 8 to 256); summary of the method: as §2

| Compound | MIC (Candida albicans [1]) | MIC50 (Candida albicans [1]) | MIC90 (Candida albicans [1]) | Ratio [2] | MIC (Candida [3]) | MIC50 (Candida [3]) | MIC90 (Candida [3]) | Resistance (Candida albicans [4]) | MIC (Candida [5]) | MIC50 (Candida [5]) | MIC90 (Candida [5]) | Resistance (Candida [6]) | Resistance (Candida albicans [8]) | MIC (Candida albicans [9]) | MIC50 (Candida albicans [9]) | MIC90 (Candida albicans [9]) | Resistance (Candida [11]) | further results |
| --- | --- | --- | --- | --- | --- | --- | --- | --- | --- | --- | --- | --- | --- | --- | --- | --- | --- | --- |
| Cn1cc(-c2ccc(Cl)cc2)c([C@H](c2ccc(Cl)cc2Cl)n2ccnc2)c1 | 2.54 µg/mL (≈ 6.09 µM) | 0.5 µg/mL (≈ 1.2 µM) | 2 µg/mL (≈ 4.8 µM) | 3 | 6.1 µg/mL (≈ 14.6 µM) | 16 µg/mL (≈ 38.4 µM) | 32 µg/mL (≈ 76.8 µM) | 0% | 4.5 µg/mL (≈ 10.8 µM) | 2 µg/mL (≈ 4.8 µM) | 64 µg/mL (≈ 154 µM) | 0% | 0% | 5.3 µg/mL (≈ 12.7 µM) | 2 µg/mL (≈ 4.8 µM) | 16 µg/mL (≈ 38.4 µM) | 0% | Range (Candida [7]): 64 µg/mL; Range (Candida albicans [10]): 4 µg/mL; Range (Candida [12]): 16 µg/mL; Range (Candida albicans [13]): 32 µg/mL |
| Clc1ccc(-c2c[nH]cc2[C@@H](c2ccc(Cl)cc2Cl)n2cnnc2)cc1 | 128 µg/mL (≈ 317 µM) | > 256 µg/mL | > 256 µg/mL | 49 |  |  |  | 94% |  | > 256 µg/mL | > 256 µg/mL |  | 77% | 165 µg/mL (≈ 408 µM) | > 256 µg/mL | > 256 µg/mL |  | Range (Candida albicans [14]): >256 µg/mL; Resistance (Candida [15]): 100%; Range (Candida albicans [16]): >256 µg/mL; Resistance (Candida [17]): 100%; MIC50 (Candida [18]): > 256 µg/mL; MIC90 (Candida [18]): > 256 µg/mL; Range (Candida [18]): >256 µg/mL; Range (Candida [5]): >256 µg/mL |
| CC(C)(C)c1ccc(-c2c[nH]cc2[C@@H](c2ccc(Cl)cc2Cl)n2ccnc2)cc1 | 256 µg/mL (≈ 603 µM) | > 256 µg/mL | > 256 µg/mL | 47 |  | > 256 µg/mL | > 256 µg/mL |  |  | > 256 µg/mL | > 256 µg/mL |  |  | 165 µg/mL (≈ 388 µM) | > 256 µg/mL | > 256 µg/mL | 100% | Resistance (Candida albicans [19]): 80%; Range (Candida albicans [20]): >256 µg/mL; Range (Candida [3]): >256 µg/mL; Resistance (Candida [21]): 100%; Range (Candida [5]): >256 µg/mL; Resistance (Candida albicans [22]): 97%; Range (Candida albicans [23]): >256 µg/mL |
| c1ccc(-c2ccc([C@@H](c3ccccc3)n3ccnc3)cc2)cc1 [BIFONAZOLE] |  |  |  |  |  |  |  |  |  |  |  |  |  |  |  |  |  | MIC90 ratio (Candida albicans [24]): 1 |
| N#Cc1ccc(-c2c[nH]cc2[C@H](c2ccc(Cl)cc2Cl)n2ccnc2)cc1 | 41.3 µg/mL (≈ 105 µM) | 8 µg/mL (≈ 20.3 µM) | 32 µg/mL (≈ 81.4 µM) | 6.3 | 32.4 µg/mL (≈ 82.4 µM) | 16 µg/mL (≈ 40.7 µM) | 64 µg/mL (≈ 163 µM) | 0% | 58 µg/mL (≈ 147 µM) | 64 µg/mL (≈ 163 µM) | 256 µg/mL (≈ 651 µM) | 0% | 0% | 13.2 µg/mL (≈ 33.6 µM) | 8 µg/mL (≈ 20.3 µM) | 32 µg/mL (≈ 81.4 µM) | 0% | Range (Candida albicans [25]): 64 µg/mL; Range (Candida [26]): 32 µg/mL; Range (Candida [27]): 256 µg/mL; Range (Candida albicans [28]): 64 µg/mL |
| Clc1ccc([C@H](c2c[nH]cc2-c2ccc(-n3cccc3)cc2)n2ccnc2)c(Cl)c1 | 3.95 µg/mL (≈ 9.12 µM) | 2 µg/mL (≈ 4.62 µM) | 4 µg/mL (≈ 9.23 µM) | 0.72 | 14.1 µg/mL (≈ 32.6 µM) | 4 µg/mL (≈ 9.23 µM) | 32 µg/mL (≈ 73.8 µM) | 0% | 9.3 µg/mL (≈ 21.5 µM) | 8 µg/mL (≈ 18.5 µM) | 16 µg/mL (≈ 36.9 µM) | 0% | 0% | 4.4 µg/mL (≈ 10.2 µM) | 2 µg/mL (≈ 4.62 µM) | 4 µg/mL (≈ 9.23 µM) | 0% | Range (Candida albicans [29]): 64 µg/mL; Range (Candida [30]): 16 µg/mL; Range (Candida [31]): 32 µg/mL; Range (Candida albicans [13]): 32 µg/mL |
| Clc1ccc([C@H](c2c[nH]cc2-c2ccc(-c3ccccc3)cc2)n2ccnc2)c(Cl)c1 | 10.1 µg/mL (≈ 22.6 µM) | 8 µg/mL (≈ 18 µM) | 8 µg/mL (≈ 18 µM) | 5.6 | 90.6 µg/mL (≈ 204 µM) | 8 µg/mL (≈ 18 µM) | 256 µg/mL (≈ 576 µM) | 0% | 53.3 µg/mL (≈ 120 µM) | 16 µg/mL (≈ 36 µM) | 128 µg/mL (≈ 288 µM) |  | 0% | 14.9 µg/mL (≈ 33.5 µM) | 8 µg/mL (≈ 18 µM) | 8 µg/mL (≈ 18 µM) |  | Range (Candida [32]): 128 µg/mL; Range (Candida albicans [33]): 128 µg/mL; Range (Candida albicans [34]): 64 µg/mL; Resistance (Candida [35]): 0%; Range (Candida [36]): 256 µg/mL; % R (Candida [11]): 0% |
